Measurements from ChEMBL document CHEMBL5247575 (J Med Chem, 2018).

The compounds below were run on Acinetobacter baumannii (assay: Synergistic antibacterial activity against ADC deleted Acinetobacter baumannii assessed as cefepime MIC at 4 ug/ml by broth microdilution method). Conditions: dose 4 µg/ml.
Type: functional
Compound `O=C(NNC(=O)[C@@H]1CC[C@@H]2CN1C(=O)N2OS(=O)(=O)O)[C@@H]1CCCNC1` [ZIDEBACTAM] has an MIC of 0.25 µg/mL.

What follows are compounds tested on Klebsiella pneumoniae (assay: Synergistic antibacterial activity against Klebsiella pneumoniae jefferson 1773 producing OXA-181 assessed as meropenem MIC at 8 ug/ml by broth microdilution method). Conditions: dose 8 µg/ml.
Type: functional
In the case of `O=C(NNC(=O)[C@@H]1CC[C@@H]2CN1C(=O)N2OS(=O)(=O)O)[C@@H]1CCCNC1` [ZIDEBACTAM], the MIC is reported as ≤ 0.12 µg/mL.

Each compound was assayed on Klebsiella pneumoniae (assay: Antibacterial activity against Klebsiella pneumoniae jefferson 1773 producing OXA-181 by broth microdilution method). Conditions: not given.
Type: functional
`O=C(NNC(=O)[C@@H]1CC[C@@H]2CN1C(=O)N2OS(=O)(=O)O)[C@@H]1CCCNC1` [ZIDEBACTAM] was tested, and the MIC was > 16 µg/mL.

Each compound was assayed on Klebsiella pneumoniae (assay: Synergistic antibacterial activity against Klebsiella pneumoniae 901/1860 producing KPC-3 assessed as meropenem MIC at 4 ug/ml by broth microdilution method). Conditions: dose 4 µg/ml.
Type: functional
In the case of `O=C(NNC(=O)[C@@H]1CC[C@@H]2CN1C(=O)N2OS(=O)(=O)O)[C@@H]1CCCNC1` [ZIDEBACTAM], the MIC is reported as ≤ 0.12 µg/mL.

These compounds were tested on Acinetobacter baumannii (assay: Synergistic antibacterial activity against Acinetobacter baumannii PR319 producing OXA-23/24/40 assessed as meropenem MIC at 8 ug/ml by broth microdilution method). Conditions: dose 8 µg/ml.
Type: functional
For `O=C(NNC(=O)[C@@H]1CC[C@@H]2CN1C(=O)N2OS(=O)(=O)O)[C@@H]1CCCNC1` [ZIDEBACTAM], the MIC was > 16 µg/mL.

The compounds below were run on Klebsiella pneumoniae (assay: Synergistic antibacterial activity against Klebsiella pneumoniae 1108/1989 producing KPC-3 assessed as cefepime MIC at 4 ug/ml by broth microdilution method). Conditions: dose 4 µg/ml.
Type: functional
Method in brief: (§1)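 Broth microdilution per CLSI guidelines, using custom frozen panels. […] Each partner drug was also tested alone. MICs were run in triplicate and the modal value is reported.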
In the case of `O=C(NNC(=O)[C@@H]1CC[C@@H]2CN1C(=O)N2OS(=O)(=O)O)[C@@H]1CCCNC1` [ZIDEBACTAM], the MIC is reported as ≤ 0.12 µg/mL.

The compounds below were run on Klebsiella pneumoniae (assay: Synergistic antibacterial activity against Klebsiella pneumoniae CAV 1543 producing OXA-48 assessed as meropenem MIC at 8 ug/ml by broth microdilution method). Conditions: dose 8 µg/ml.
Type: functional
For `O=C(NNC(=O)[C@@H]1CC[C@@H]2CN1C(=O)N2OS(=O)(=O)O)[C@@H]1CCCNC1` [ZIDEBACTAM], the MIC was ≤ 0.12 µg/mL.

What follows are compounds tested on Pseudomonas aeruginosa (assay: Synergistic antibacterial activity against Pseudomonas aeruginosa 776 assessed as cefepime MIC at 4 ug/ml by broth microdilution method). Conditions: dose 4 µg/ml.
Type: functional
`O=C(NNC(=O)[C@@H]1CC[C@@H]2CN1C(=O)N2OS(=O)(=O)O)[C@@H]1CCCNC1` [ZIDEBACTAM] was tested, and the MIC was 16 µg/mL.

The compounds below were run on Acinetobacter baumannii (assay: Synergistic antibacterial activity against Acinetobacter baumannii PR363 producing OXA-23 assessed as meropenem MIC at 4 ug/ml by broth microdilution method). Conditions: dose 4 µg/ml.
Type: functional
In the case of `O=C(NNC(=O)[C@@H]1CC[C@@H]2CN1C(=O)N2OS(=O)(=O)O)[C@@H]1CCCNC1` [ZIDEBACTAM], the MIC is reported as > 16 µg/mL.

Each compound was assayed on Klebsiella pneumoniae (assay: Synergistic antibacterial activity against Klebsiella pneumoniae 440/1360 producing KPC-2 assessed as cefepime MIC at 8 ug/ml by broth microdilution method). Conditions: dose 8 µg/ml.
Type: functional
Method in brief: as §1
With `O=C(NNC(=O)[C@@H]1CC[C@@H]2CN1C(=O)N2OS(=O)(=O)O)[C@@H]1CCCNC1` [ZIDEBACTAM] the MIC was ≤ 0.12 µg/mL.

The compounds below were run on Klebsiella pneumoniae (assay: Synergistic antibacterial activity against Klebsiella pneumoniae 660/1568 producing KPC-3 assessed as meropenem MIC at 8 ug/ml by broth microdilution method). Conditions: dose 8 µg/ml.
Type: functional
Method in brief: as §1
In the case of `O=C(NNC(=O)[C@@H]1CC[C@@H]2CN1C(=O)N2OS(=O)(=O)O)[C@@H]1CCCNC1` [ZIDEBACTAM], the MIC is reported as ≤ 0.12 µg/mL.

These compounds were tested on Klebsiella pneumoniae (assay: Synergistic antibacterial activity against Klebsiella pneumoniae 729/1679 producing KPC-3 assessed as meropenem MIC at 8 ug/ml by broth microdilution method). Conditions: dose 8 µg/ml.
Type: functional
Method in brief: as §1
In the case of `O=C(NNC(=O)[C@@H]1CC[C@@H]2CN1C(=O)N2OS(=O)(=O)O)[C@@H]1CCCNC1` [ZIDEBACTAM], the MIC is reported as ≤ 0.12 µg/mL.

What follows are compounds tested on Escherichia coli (assay: Synergistic antibacterial activity against Escherichia coli DH10B transfected with pBC SK (-) PDC-3 assessed as meropenem MIC at 8 ug/ml by broth microdilution method). Conditions: dose 8 µg/ml.
Type: functional
Method in brief: as §1
For `O=C(NNC(=O)[C@@H]1CC[C@@H]2CN1C(=O)N2OS(=O)(=O)O)[C@@H]1CCCNC1` [ZIDEBACTAM], the MIC was ≤ 0.12 µg/mL.

What follows are compounds tested on Acinetobacter baumannii (assay: Synergistic antibacterial activity against Acinetobacter baumannii PR476 producing OXA-24/40 assessed as meropenem MIC at 4 ug/ml by broth microdilution method). Conditions: dose 4 µg/ml.
Type: functional
Compound `O=C(NNC(=O)[C@@H]1CC[C@@H]2CN1C(=O)N2OS(=O)(=O)O)[C@@H]1CCCNC1` [ZIDEBACTAM] has an MIC of 0.25 µg/mL.

What follows are compounds tested on Klebsiella pneumoniae (assay: Synergistic antibacterial activity against Klebsiella pneumoniae 1084/1957 producing KPC-3 assessed as cefepime MIC at 4 ug/ml by broth microdilution method). Conditions: dose 4 µg/ml.
Type: functional
Method in brief: as §1
For `O=C(NNC(=O)[C@@H]1CC[C@@H]2CN1C(=O)N2OS(=O)(=O)O)[C@@H]1CCCNC1` [ZIDEBACTAM], the MIC was ≤ 0.12 µg/mL.

What follows are compounds tested on Acinetobacter baumannii (assay: Synergistic antibacterial activity against Acinetobacter baumannii PR420 producing OXA-23/24/40 assessed as meropenem MIC at 4 ug/ml by broth microdilution method). Conditions: dose 4 µg/ml.
Type: functional
In the case of `O=C(NNC(=O)[C@@H]1CC[C@@H]2CN1C(=O)N2OS(=O)(=O)O)[C@@H]1CCCNC1` [ZIDEBACTAM], the MIC is reported as > 16 µg/mL.

Each compound was assayed on Escherichia coli (assay: Synergistic antibacterial activity against Escherichia coli DH10B transfected with pBC SK (-) KPC-3 assessed as meropenem MIC at 8 ug/ml by broth microdilution method). Conditions: dose 8 µg/ml.
Type: functional
In the case of `O=C(NNC(=O)[C@@H]1CC[C@@H]2CN1C(=O)N2OS(=O)(=O)O)[C@@H]1CCCNC1` [ZIDEBACTAM], the MIC is reported as ≤ 0.12 µg/mL.

These compounds were tested on Klebsiella pneumoniae (assay: Synergistic antibacterial activity against Klebsiella pneumoniae 972/1910 producing KPC-3 assessed as meropenem MIC at 8 ug/ml by broth microdilution method). Conditions: dose 8 µg/ml.
Type: functional
For `O=C(NNC(=O)[C@@H]1CC[C@@H]2CN1C(=O)N2OS(=O)(=O)O)[C@@H]1CCCNC1` [ZIDEBACTAM], the MIC was ≤ 0.12 µg/mL.

The compounds below were run on Klebsiella pneumoniae (assay: Synergistic antibacterial activity against Klebsiella pneumoniae 11978 producing OXA-48 assessed as meropenem MIC at 8 ug/ml by broth microdilution method). Conditions: dose 8 µg/ml.
Type: functional
Method in brief: as §1
`O=C(NNC(=O)[C@@H]1CC[C@@H]2CN1C(=O)N2OS(=O)(=O)O)[C@@H]1CCCNC1` [ZIDEBACTAM] was tested, and the MIC was ≤ 0.12 µg/mL.
